Experimental data: paper PMC8556866 (Bioorganic Chemistry, 2021)

Legend:
[1] = system: intracellular reactive oxygen species (ROS) in HPAepiC cells; assay: Intracellular ROS measurement with DCFH-DA after H2O2; type: cell-based; conditions: 50 μM H2O2 in HPAepiC cells; 10 μM ebselen/EBs, NAC 10 mM
In short: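 HPAepiC cells were cultured 24 h in 35-mm dishes, exposed to 50 μM H₂O₂ for 1 h and washed three times. They were then given 10 μM test compound for 24 h, with 10 mM NAC as positive control. Cells were loaded with 10 μM DCFH-DA for 30 min at 37 °C in the dark, washed with PBS and imaged confocally (Ex 488 nm, Em 520–570 nm). Relative fluorescence intensity was scored.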

HPAepiC cells = assay: ROS-induced cell death; type: cell-based; conditions: 50 μM H2O2 in HPAepiC cells; 10 μM ebselen/EBs, NAC 10 mM, 24 h
In short: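 HPAepiC cells were exposed to 50 μM H₂O₂ for 1 h, then washed three times with fresh medium. Medium with 10 μM test compound or 10 mM NAC was added for 24 h before cell death was assessed.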

SARS-CoV-2 Mpro [2] = target: T1, SARS-CoV-2 Mpro (Severe acute respiratory syndrome coronavirus 2, UniProt P0DTD1); assay: biochemical; conditions: read-out: %Inhibition @0.3 μM
SARS-CoV-2 Mpro [3] = target: T1, SARS-CoV-2 Mpro; assay: HPLC assay for inhibition of Mpro; type: biochemical; conditions: 0.3 μM compound, Mpro 0.2 μM; about 70% hydrolysis with Mpro alone
SARS-CoV-2 virus = type: cell-based; conditions: read-out: IC50 of inhibition of SARS-CoV-2 viral replication
SARS-CoV-2 Mpro [4] = target: T1, SARS-CoV-2 Mpro; type: binding

| Structure (SMILES) | intracellular ROS level (DCFH-DA fluorescence) [1] | ROS induced cell death (HPAepiC cells) | inhibition at 0.3 µM (SARS-CoV-2 Mpro [2]) [%] | substrate hydrolysis (SARS-CoV-2 Mpro [3]) [%] | IC50 (SARS-CoV-2 virus) [µM] | covalent binding to Mpro (peptide modified) (SARS-CoV-2 Mpro [4]) |
| --- | --- | --- | --- | --- | --- | --- |
| CC(=O)N[C@@H](CS)C(=O)O [NAC, N-Acetyl-L-cysteine] | scavenged the intracellular ROS | reversed the cytotoxicity induced by ROS |  |  |  |  |
| O=c1c2ccccc2[se]n1-c1ccccc1 [Ebselen] | dramatically decreased | dramatically decreased | 61.2 ± 0.76 | 30 | 24.6 | identified to bind to ebselen |
